# According to ChEMBL document CHEMBL3124758, “Toward new classes of potent antibiotics: synthesis and antimicrobial activity of novel metallosaldach-imidazolium salts” (2014):
# The source made the active and inactive calls. The rule behind the calls is not given here.
# Tests used:
# Candida albicans = experiment: Antifungal activity against Candida albicans NCIM 3100 after 72 hrs by broth micro-dilution method; type: functional
# In short: (§1)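 Aqueous compound solutions, 2.5 to 20 mg/mL, 100 µL per 4 mm well in nutrient agar seeded from nutrient broth culture (1 cm3 broth with 9 cm3 agar at 45 °C). Plates incubated 72 h at 28 °C and clear-zone diameter measured. MIC taken from inhibition at four concentration levels. Duplicate, repeated twice, modal values. Amphotericin B standard.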
# Aspergillus flavus = experiment: Antifungal activity against Aspergillus flavus after 72 hrs by broth micro-dilution method; type: functional; in short: as §1
# Bacillus subtilis = experiment: Antibacterial activity against Bacillus subtilis after 72 hrs by broth micro-dilution method; type: functional
# In short: (§2)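 Compounds dissolved in H2O and tested at 2.5, 5, 10 and 20 mg/mL. Each strain was seeded in 1 cm3 nutrient broth, mixed with 9 cm3 melted (45 °C) nutrient agar and poured; 4 mm wells were cut. 100 µL compound solution per well, incubated 72 h at 37 °C, and inhibition zone diameter measured. MIC derived from % inhibition at the four levels. Duplicate, repeated twice; modal values. Ampicillin reference.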
# Staphylococcus aureus = experiment: Antibacterial activity against Staphylococcus aureus ATCC 25923 after 72 hrs by broth micro-dilution method; type: functional; conditions: ATCC 25923, 72 h; in short: as §2
# Escherichia coli = experiment: Antibacterial activity against Escherichia coli ATCC 25922 after 72 hrs by broth micro-dilution method; conditions: ATCC 25922, 72 h
# Pseudomonas aeruginosa = experiment: Antibacterial activity against Pseudomonas aeruginosa ATCC 27853 after 72 hrs by broth micro-dilution method; conditions: ATCC 27853, 72 h
Structure (SMILES),"MIC (Candida albicans; NCIM 3100, 72 h) [µg/mL]",MIC (Aspergillus flavus),MIC (Bacillus subtilis) [µg/mL],MIC (Staphylococcus aureus) [µg/mL],MIC (Escherichia coli) [µg/mL],MIC (Pseudomonas aeruginosa) [µg/mL],MIC (Candida albicans)
CCn1cc[n+](Cc2ccc(O)c(/C=N/[C@@H]3CCCC[C@H]3/N=C/c3cc(C[n+]4ccn(CC)c4)ccc3O)c2)c1.[Cl-].[Cl-] (relative stereo),> 250,inactive,15.2,> 250,> 250,> 10000,
CCCCn1cc[n+](Cc2ccc(O)c(/C=N/[C@@H]3CCCC[C@H]3/N=C/c3cc(C[n+]4ccn(CCCC)c4)ccc3O)c2)c1.[Cl-].[Cl-] (relative stereo),> 250,inactive,11.2,16.2,16.7,> 5000,
CCn1cc[n+](Cc2cc(/C=N/[C@@H]3CCCC[C@H]3/N=C/c3cc(C[n+]4ccn(CC)c4)cc(C(C)(C)C)c3O)c(O)c(C(C)(C)C)c2)c1.[Cl-].[Cl-] (relative stereo),> 250,inactive,16,18.4,> 250,> 10000,
CC1(C)S[C@@H]2[C@H](NC(=O)[C@H](N)c3ccccc3)C(=O)N2[C@H]1C(=O)O [AMPICILLIN],,inactive,20,12.5,15,> 1000,inactive

# The next lines start with results.
"MIC (Candida albicans; NCIM 3100, 72 h) [µg/mL]",MIC (Aspergillus flavus),MIC (Bacillus subtilis) [µg/mL],MIC (Staphylococcus aureus) [µg/mL],MIC (Escherichia coli) [µg/mL],MIC (Pseudomonas aeruginosa) [µg/mL],Structure (SMILES),MIC (Candida albicans)
> 250,inactive,17.5,17.6,17.1,> 10000,Cc1[nH]cc[n+]1Cc1ccc(O)c(/C=N/[C@@H]2CCCC[C@H]2/N=C/c2cc(C[n+]3cc[nH]c3C)ccc2O)c1.[Cl-].[Cl-] (relative stereo),
55.5,inactive,12.1,14.9,13.3,> 10000,Cc1[nH]cc[n+]1Cc1cc(/C=N/[C@@H]2CCCC[C@H]2/N=C/c2cc(C[n+]3cc[nH]c3C)cc(C(C)(C)C)c2O)c(O)c(C(C)(C)C)c1.[Cl-].[Cl-] (relative stereo),
85.2,inactive,16.4,16,12.2,> 5000,CCCCn1cc[n+](Cc2cc(/C=N/[C@@H]3CCCC[C@H]3/N=C/c3cc(C[n+]4ccn(CCCC)c4)cc(C(C)(C)C)c3O)c(O)c(C(C)(C)C)c2)c1.[Cl-].[Cl-] (relative stereo),
80,40 µg/mL,,,,,C[C@@H]1[C@H](O)[C@@H](C)/C=C/C=C/C=C/C=C/C=C/C=C/C=C/[C@H](O[C@@H]2O[C@H](C)[C@@H](O)[C@H](N)[C@@H]2O)C[C@@H]2O[C@](O)(C[C@@H](O)C[C@@H](O)[C@H](O)CC[C@@H](O)C[C@@H](O)CC(=O)O[C@H]1C)C[C@H](O)[C@H]2C(=O)O [AMPHOTERICIN B],
